Assay results taken from ChEMBL document CHEMBL1156002, “Synthesis, Raman, FT-IR, NMR spectroscopic characterization, antimicrobial activity, cytotoxicity and DNA binding of new mixed aza-oxo-thia macrocyclic compounds” (2009).
≈ marks a conversion by molar mass, not a printed value. Calls of active or inactive are those of the source. The calls are words filed in the database; no cut-off is given here.

Tests used:
Pseudomonas aeruginosa [1] = experiment: Antibacterial activity against Pseudomonas aeruginosa ATCC 27853 after 24 hrs by broth micro dilution method; assay type: functional; conditions: ATCC 27853, 24 h
A549 [2] = experiment: Cytotoxicity against human A549 cells assessed as cell viability at 100 uM after 48 hrs by MTT assay; assay type: functional; conditions: A549, 48 h, read-out: Activity
Outline: (§1)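 Cells were seeded at 3.10³–5.10³ per well in RPMI 1640 with 10% FBS, 4 mM L-glutamine and penicillin/streptomycin, then held 24 h at 37 °C under 5% CO₂. Ligands (DMSO, final 0.5% v/v) were added at 0.1–100 for 24 or 48 h. MTT was added for 4 h and dissolved in 50% DMF/5% SDS. A570 was read, and cytotoxicity was calculated as 100×(OD treated/OD untreated).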

Kluyveromyces marxianus [3] = experiment: Antifungal activity against Kluyveromyces fragilis NRRL 2415 after 24 hrs by broth micro dilution method; assay type: functional; conditions: NRRL 2415, 24 h
Outline: (§2)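 Broth microdilution was run in cation-adjusted Mueller Hinton Broth. Compounds were dissolved in DMSO at 2 mg mL^-1 and serially diluted two-fold. Yeast precultures were grown in Malt Extract Broth for 48 h. The final inoculum was about 10⁶ cfu mL^-1, and plates were incubated at 37 °C for 24 h. The MIC was read from this series.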

Debaryomyces hansenii = experiment: Antifungal activity against Debaryomyces hansenii DSM 70238 after 72 hrs by agar disk diffusion assay; assay type: functional
Outline: (§3)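 Sterile 6 mm paper discs were loaded with ligand solution freshly prepared in DMSO and placed on inoculated agar. The inoculum came from broth cultures: bacteria in Nutrient Broth at 30 °C for 24 h, yeasts in Malt Extract Broth for 48 h. Plates were incubated at 35 °C for 24 h (bacteria) or 25 °C for 72 h (yeasts). A DMSO solvent control and a reference antibiotic disc were included on each plate.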

A549 [4] = experiment: Induction of apoptosis in human A549 cells assessed as DNA fragmentation at 100 uM after 24 hrs by DNA fragmentation assay; assay type: functional, cell-based
Outline: (§4)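 10 × 10⁴ cells were seeded in 6-well plates and treated with ligand for 24 h. Cells were then collected and washed in PBS, and DNA was extracted with a kit. Extracts were run on 1.5% agarose alongside a 100 bp marker, an untreated control and DMSO-treated controls, and ladders were visualized under UV.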

[5] = Cytotoxicity against human 23132/87 cells assessed as cell viability at 10 uM after 48 hrs by MTT assay; assay type: functional; conditions: 23132-87, 48 h, read-out: Activity; outline: as §1
Staphylococcus aureus = experiment: Antibacterial activity against Staphylococcus aureus ATCC 6538 after 24 hrs by agar disk diffusion assay; assay type: functional
Outline: (§5)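 Disk diffusion with sterile 6 mm discs loaded with DMSO solutions of the test agents and placed on inoculated agar. Bacteria were pre-grown in Nutrient Broth at 30 °C for 24 h, and plates were incubated at 35 °C for 24 h. Each plate carried a reference antibiotic disc matched to the organism, and a DMSO-only solvent control was run.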

[6] = tested on: Mycolicibacterium smegmatis; experiment: Antibacterial activity against Mycobacterium smegmatis CCM 2067 after 24 hrs by agar disk diffusion assay; assay type: functional; outline: as §5
A549 [7] = experiment: Cytotoxicity against human A549 cells assessed as cell viability at 1 uM after 24 hrs by MTT assay; assay type: functional; conditions: A549, 24 h, read-out: Activity; outline: as §1
[8] = Cytotoxicity against human 23132/87 cells assessed as cell viability at 1 uM after 48 hrs by MTT assay; assay type: functional; conditions: 23132-87, 48 h, read-out: Activity; outline: as §1
Proteus vulgaris = experiment: Antibacterial activity against Proteus vulgaris ATCC 8427 after 24 hrs by agar disk diffusion assay; assay type: functional; outline: as §5
Rhodotorula mucilaginosa = experiment: Antifungal activity against Rhodotorula rubra DSM 70403 after 72 hrs by agar disk diffusion assay; assay type: functional; outline: as §3
Candida albicans [9] = experiment: Antifungal activity against Candida albicans ATCC 10231 after 24 hrs by broth micro dilution method; assay type: functional; conditions: ATCC 10231, 24 h; outline: as §2
A549 [10] = experiment: Cytotoxicity against human A549 cells assessed as cell viability at 10 uM after 48 hrs by MTT assay; assay type: functional; conditions: A549, 48 h, read-out: Activity; outline: as §1
[11] = tested on: Hanseniaspora guilliermondii; experiment: Antifungal activity against Hanseniaspora guilliermondii DSM 3432 after 72 hrs by agar disk diffusion assay; assay type: functional; outline: as §3
[12] = Cytotoxicity against human 23132/87 cells assessed as cell viability at 0.1 uM after 24 hrs by MTT assay; assay type: functional; conditions: 23132-87, 24 h, read-out: Activity; outline: as §1
Micrococcus luteus [13] = experiment: Antibacterial activity against Micrococcus luteus La 2971 after 24 hrs by broth micro dilution method; assay type: functional; conditions: La 2971, 24 h
Listeria monocytogenes = experiment: Antibacterial activity against Listeria monocytogenes ATCC 15313 after 24 hrs by agar disk diffusion assay; assay type: functional; outline: as §5
Kluyveromyces marxianus [14] = experiment: Antifungal activity against Kluyveromyces fragilis NRRL 2415 after 72 hrs by agar disk diffusion assay; assay type: functional; outline: as §3
[15] = Cytotoxicity against human 23132/87 cells assessed as cell viability at 0.1 uM after 48 hrs by MTT assay; assay type: functional; conditions: 23132-87, 48 h, read-out: Activity; outline: as §1
[16] = Cytotoxicity against human 23132/87 cells assessed as cell viability at 1 uM after 24 hrs by MTT assay; assay type: functional; conditions: 23132-87, 24 h, read-out: Activity; outline: as §1
A549 [17] = experiment: Cytotoxicity against human A549 cells assessed as cell viability at 1 uM after 48 hrs by MTT assay; assay type: functional; conditions: A549, 48 h, read-out: Activity; outline: as §1
Pseudomonas aeruginosa [18] = experiment: Antibacterial activity against Pseudomonas aeruginosa ATCC 27853 after 24 hrs by agar disk diffusion assay; assay type: functional; outline: as §5
Candida albicans [19] = experiment: Antifungal activity against Candida albicans ATCC 10231 after 72 hrs by agar disk diffusion assay; assay type: functional; outline: as §3
Micrococcus luteus [20] = experiment: Antibacterial activity against Micrococcus luteus La 2971 after 24 hrs by agar disk diffusion assay; assay type: functional; outline: as §5
[21] = Cytotoxicity against human 23132/87 cells assessed as cell viability at 10 uM after 24 hrs by MTT assay; assay type: functional; conditions: 23132-87, 24 h, read-out: Activity; outline: as §1
Klebsiella pneumoniae = experiment: Antibacterial activity against Klebsiella pneumoniae UC57 after 24 hrs by broth micro dilution method; assay type: functional; conditions: UC57, 24 h
A549 [22] = experiment: Cytotoxicity against human A549 cells assessed as cell viability at 0.1 uM after 24 hrs by MTT assay; assay type: functional; conditions: A549, 24 h, read-out: Activity; outline: as §1
A549 [23] = experiment: Cytotoxicity against human A549 cells assessed as cell viability at 10 uM after 24 hrs by MTT assay; assay type: functional; conditions: A549, 24 h, read-out: Activity; outline: as §1
A549 [24] = experiment: Cytotoxicity against human A549 cells assessed as cell viability at 100 uM after 24 hrs by MTT assay; assay type: functional; conditions: A549, 24 h, read-out: Activity; outline: as §1
[25] = tested on: Mycolicibacterium smegmatis; experiment: Antibacterial activity against Mycobacterium smegmatis CCM 2067 after 24 hrs by broth micro dilution method; assay type: functional; conditions: CCM 2067, 24 h
23132-87 = experiment: Induction of apoptosis in human 23132/87 cells assessed as DNA fragmentation at 100 uM after 24 hrs by DNA fragmentation assay; assay type: functional, cell-based; outline: as §4
Bacillus cereus [26] = experiment: Antibacterial activity against Bacillus cereus ATCC 7064 after 24 hrs by broth micro dilution method; assay type: functional; conditions: ATCC 7064, 24 h
Bacillus cereus [27] = experiment: Antibacterial activity against Bacillus cereus ATCC 7064 after 24 hrs by agar disk diffusion assay; assay type: functional; outline: as §5
A549 [28] = experiment: Cytotoxicity against human A549 cells assessed as cell viability at 0.1 uM after 48 hrs by MTT assay; assay type: functional; conditions: A549, 48 h, read-out: Activity; outline: as §1
A549 [29] = experiment: Induction of apoptosis in human A549 cells assessed as change in nuclear appearance at 100 uM after 24 hrs by hoechst nuclear staining; assay type: functional, cell-based
Outline: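 Cells grown in 6-well plates were treated for 24 h, washed three times in PBS and fixed in ice-cold methanol for 10 min. They were stained with Hoechst 33258 for 5 min, destained in double-distilled water for 5 min and examined by fluorescence microscopy. Untreated and DMSO-treated cells served as controls.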

With `O=C1CCSCCC(=O)Nc2nc(nc(-c3ccccc3)n2)NC(=O)CCSCCC(=O)Nc2nc(nc(-c3ccccc3)n2)N1` the MIC (Pseudomonas aeruginosa [1]) was 25 µg/mL (≈ 37.9 µM), the viability at 100 µM (A549 [2]) was over 86% and the MIC (Kluyveromyces marxianus [3]) was 6.25 µg/mL (≈ 9.49 µM). For the same molecule, the “inhibition zone (IZ)” value (Debaryomyces hansenii) was 18 mm, the Activity (A549 [4]) was “inactive” and the viability at 10 µM [5] was over 86%. The “inhibition zone (IZ)” value (Staphylococcus aureus) was 10 mm, the “inhibition zone (IZ)” value [6] was 9 mm and the viability at 1 µM (A549 [7]) was over 86%. The viability at 1 µM [8] was over 86%, the “inhibition zone (IZ)” value (Proteus vulgaris) was 11 mm and the “inhibition zone (IZ)” value (Rhodotorula mucilaginosa) was 16 mm. For the same molecule, the MIC (Candida albicans [9]) was 3.12 µg/mL (≈ 4.74 µM), the viability at 10 µM (A549 [10]) was over 86% and the “inhibition zone (IZ)” value [11] was 19 mm. For the same molecule, the viability at 0.1 µM [12] was over 86%, the MIC (Micrococcus luteus [13]) was 12.5 µg/mL (≈ 19 µM) and the “inhibition zone (IZ)” value (Listeria monocytogenes) was 10 mm. The “inhibition zone (IZ)” value (Kluyveromyces marxianus [14]) was 16 mm, the viability at 0.1 µM [15] was over 86% and the viability at 1 µM [16] was over 86%. For the same molecule, the viability at 1 µM (A549 [17]) was over 86%, the “inhibition zone (IZ)” value (Pseudomonas aeruginosa [18]) was 11 mm and the “inhibition zone (IZ)” value (Candida albicans [19]) was 19 mm. For the same molecule, the “inhibition zone (IZ)” value (Micrococcus luteus [20]) was 12 mm, the viability at 10 µM [21] was over 86% and the MIC (Klebsiella pneumoniae) was 12.5 µg/mL (≈ 19 µM). It also gave a viability at 0.1 µM (A549 [22]) of over 86%, a viability at 10 µM (A549 [23]) of over 86% and a viability at 100 µM (A549 [24]) of over 86%. For the same molecule, the MIC [25] was 50 µg/mL (≈ 75.9 µM), the Activity (23132-87) was “inactive” and the MIC (Bacillus cereus [26]) was 12.5 µg/mL (≈ 19 µM). For the same molecule, the “inhibition zone (IZ)” value (Bacillus cereus [27]) was 13 mm, the viability at 0.1 µM (A549 [28]) was over 86% and the Activity (A549 [29]) was “inactive”.
